Compound activity as filed in PubChem BioAssay.
This is a sample that favours compounds with a hit; in the whole collection about 2.3% have one here.
TAAR1 antagonist = human TAAR1 antagonists, primary screen, Fluo-8 calcium fluorescence, CHO RD-HGA16 cells; antagonist; inhibition, % at 3 µM; hit rate 1.5% among 360,000; AID 624466, 2012;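 active = inhibition above a per-plate cutoff, the mean inhibition of test compounds on that plate plus 3 SD, cut at about 49% in these data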;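 also: 0% = DMSO plus EC80 beta-PEA response and 100% = DMSO alone without agonist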
Target sequence (Q96RJ0 whole entry, looked up): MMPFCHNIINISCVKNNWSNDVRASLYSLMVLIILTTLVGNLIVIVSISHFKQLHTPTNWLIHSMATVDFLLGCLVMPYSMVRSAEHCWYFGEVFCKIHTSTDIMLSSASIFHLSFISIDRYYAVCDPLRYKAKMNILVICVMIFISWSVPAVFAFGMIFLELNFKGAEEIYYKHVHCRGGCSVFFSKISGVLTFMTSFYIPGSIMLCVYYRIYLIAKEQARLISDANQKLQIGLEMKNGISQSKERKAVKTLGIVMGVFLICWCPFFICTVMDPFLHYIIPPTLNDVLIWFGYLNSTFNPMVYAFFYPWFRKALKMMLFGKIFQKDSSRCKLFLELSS
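Test system: hTAAR1-expressing CHO RD-HGA16 cells, Gα16-coupled; Probe or stimulus: EC80 β-phenethylamine stimulus; Compound dosing: single nominal final test compound concentration of 3 µM; Timing: 140 s kinetic read after compound, 140 s after agonist; Signal: Fluo-8 calcium-sensitive fluorescence; Measure: % inhibition of agonist calcium response; Controls: DMSO and EC80 PEA controls.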
TAAR1 ag = human TAAR1 agonists, primary screen, Fluo-8 calcium fluorescence, CHO RD-HGA16 cells; hit rate 0.99% among 360,000; vehicle wells 0%, saturating PEA agonist 100%; activation, % at 3 µM; AID 624467, 2012;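 active = activation above the mean activation of all test compounds in the run plus 3 SD, cut at about 38% in these data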
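Test system: RD-HGA16 (CHO) cells co-expressing Gα16 and hTAAR1 | Doses: Single dose, 3 µM | Schedule: 17-24 h seeding, 75 min 37 °C dye, 30 min RT | Evaluation: % activation from peak over basal fluorescence ratio, DMSO-to-PEA scaled | Technique: Kinetic Fluo-8 calcium fluorescence | Benchmarks: Low control DMSO, high control PEA (EC100)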
V1aR counter = agonists of human V1a receptor, primary screen, counter-screen for OXTR agonist project, fluorescence, CHO-V1R cells; activation, % at 3 µM; Vasopressin V1a receptor (Homo sapiens), P37288; hit rate 0.25% among 320,000; Fluo-8 calcium fluorescence, agonist mode; 0% DMSO, 100% 3 nM vasopressin;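 active = activation above the mean activation of all tested compounds plus 3 SD, per screening run, cut at about 20% in these data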;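 also: signal is peak over basal fluorescence ratio across a 100 second FLIPR read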
OXTR potentiate = human OXTR potentiators, primary screen, fluorescence, CHO-OTR cells, Fluo-8 calcium; Fluo-8 calcium fluorescence, potentiator mode; 0% = oxytocin EC15, 100% = EC100; hit rate 0.061% among 320,000; Oxytocin receptor (Homo sapiens), P30559; activation, % at 3 µM;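 active = activation above that plate's cutoff, the mean activation of tested compounds plus 3 SD, cut at about 6.6% in these data, passing the limit was not always enough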;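 also: 100% uses oxytocin at 75 nM as the full agonist control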
Target sequence (P30559 whole entry, looked up): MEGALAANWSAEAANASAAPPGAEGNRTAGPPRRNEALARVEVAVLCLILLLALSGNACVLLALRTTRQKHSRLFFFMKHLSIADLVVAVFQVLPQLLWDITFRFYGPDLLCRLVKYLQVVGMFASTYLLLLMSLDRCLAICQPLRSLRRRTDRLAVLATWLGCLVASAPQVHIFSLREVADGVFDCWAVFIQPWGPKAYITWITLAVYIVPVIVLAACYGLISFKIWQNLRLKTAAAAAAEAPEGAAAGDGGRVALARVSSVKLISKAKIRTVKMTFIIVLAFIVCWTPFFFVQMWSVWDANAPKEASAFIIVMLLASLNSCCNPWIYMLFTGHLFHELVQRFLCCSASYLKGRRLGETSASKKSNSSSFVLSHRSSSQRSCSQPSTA
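System: human OTR in CHO cells / Also added: sub-maximal oxytocin, roughly EC15 / Control set: EC15 oxytocin low, 75 nM oxytocin high / Schedule: 6 min compound pre-incubation at room temperature, 100 s kinetic read / Compound: single-point 3.0 µM / Replication: singlicate / Technique: Fluo-8 calcium dye fluorescence / Read-out basis: % activation of max/min ratio relative to oxytocin controls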
OXTR ag = human OXTR agonists, primary screen, fluorescence, CHO-OTR cells, Fluo-8 calcium; activation, % at 3 µM; hit rate 0.32% among 320,000; Fluo-8 calcium fluorescence; normalized: DMSO 0%, oxytocin 100%; AID 2435, 2010; Oxytocin receptor (Homo sapiens), P30559;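 active = activation above the mean of all tested compounds plus 3 SD, cutoff set per screening run, cut at about 20% in these data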;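 also: peak over basal fluorescence ratio from a 100 s FLIPR kinetic read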
nonsel antag count = nonselective antagonists in TAAR1 counter-screen cells, counter-screen for hTAAR1 antagonist project, cell-based, fluorescence, calcium; hit rate 77% among 2,400; counterscreen cell line, antagonist mode; inhibition, % at 3 µM; shares compounds with TAAR1 antagonist; AID 651780, 2012; in the data active = inhibition above about 22%;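 also: CHO-Ga16 host cells stimulated with ATP at an EC80 level; 0% = agonist EC80 plus vehicle and 100% = vehicle without agonist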
TAAR1 ant conf = human TAAR1 antagonists, retest of hits, confirmation, cell-based, fluorescence; shares compounds with TAAR1 antagonist; TAAR1-expressing cells, fluorescence antagonist read-out; inhibition, % at 3 µM; hit rate 40% among 2,400; AID 651785, 2012; in the data active = inhibition above about 49%;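 also: CHO-Ga16 host cells challenged with agonist PEA near its EC80; 0% = agonist at EC80 plus vehicle and 100% = vehicle with no agonist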
Ga16 nonsel ag = calcium activation in Ga16-expressing cells, counter-screen for TAAR1 antagonist project, cell-based, fluorescence. shares compounds with TAAR1 antagonist. agonist counterscreen. activation, % at 3 µM. hit rate 18% among 2,400; in the data active = activation above about 12%;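 also: 0% = vehicle wells and 100% = saturating stimulus response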
TAAR1 ag count = TAAR1 activation by candidate antagonists – cell-based, fluorescence, counter-screen for TAAR1 antagonist project. activation, % at 3 µM. hit rate 2% among 2,400. hTAAR1 cell line, agonist mode. AID 651955, 2012. shares compounds with TAAR1 antagonist; in the data active = activation above about 37%;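 also: CHO cells stably expressing TAAR1 with calcium dye readout; 0% = DMSO vehicle and 100% = full agonist response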
Starred values were filed as active, the others as inactive; . = no result shown.

SMILES	TAAR1 antagonist	TAAR1 ag	V1aR counter	OXTR potentiate	OXTR ag	nonsel antag count	TAAR1 ant conf	Ga16 nonsel ag	TAAR1 ag count
CN(C)c1ccc(-c2csc(C(O)c3ccccc3)n2)cc1 (stereo unspecified)	20.0	36.2	.	.	.	.	.	.	.
O=C(COc1ccccc1)Nc1cccc(-c2nnc(-c3ccccc3)o2)c1	67.4*	13.1	0.6	-2.3	-1.0	37.6*	50.9*	7.6	4.4
CC(=O)c1ccc(NC(=O)N2CCc3ccccc3C2)cc1	20.9	14.3	0.3	-18.7	-0.7	.	.	.	.
O=C(NCc1ccccc1)C(=O)NCC1OCCN1S(=O)(=O)c1ccc2c(c1)OCCO2 (stereo unspecified)	-10.7	0.6	0.1	-1.6	-0.1	.	.	.	.
C/C(=N\OCc1nc2ccccc2c(=O)n1/N=C/c1cc([N+](=O)[O-])ccc1O)c1ccccc1	64.1*	9.1	13.5	-7.6	8.9	30.9*	46.6	8.2	5.2
COCc1cc(C)nc(OC)c1C(N)=O	-18.7	1.6	1.1	-6.2	0.4	.	.	.	.
COc1ccc(N2CCN(C(=O)c3ccc(CS(=O)(=O)c4ccccc4C)o3)CC2)cc1	51.6*	17.8	4.5	-5.2	4.7	27.4*	46.1	11.5	26.6
CC(C)(C)c1ccc(CC(=O)N2CCC2(C)C(=O)N2CCCCC2)cc1 (stereo unspecified)	0.9	13.7	.	.	.	.	.	.	.
Cc1ccc(OCCC(=O)OCC(=O)NC(=O)c2ccccc2)cc1	-33.9	0.4	-0.1	-3.6	0.4	.	.	.	.
COc1ccccc1-c1cccc(-c2nc(C(=O)Nc3nccs3)cc3c2[C@H](CCO)N(C(C)=O)C3)c1	71.4*	6.7	.	.	.	30.2*	51.3*	7.1	5.5
O=C(Cn1c(=O)oc2ccc(Cl)cc21)Nc1ccon1	-9.6	-0.6	-1.5	0.4	-0.1	.	.	.	.
CN(C)CCN(C(=O)/C=C/c1cccs1)c1nc2c(F)cc(F)cc2s1	56.4*	32.5	0.0	-7.1	0.4	15.2	15.7	4.1	9.4
COc1ccc(OC)c(NC(=O)Nc2cccc3ccccc23)c1	-5.9	1.9	-1.3	-5.2	-1.5	.	.	.	.
O=[N+]([O-])c1ccc(/C=N/Nc2ccc3ccccc3c2)o1	75.8*	21.4	8.9	-18.0	12.3	52.0*	64.6*	19.0*	6.8
COc1ccc(S(=O)(=O)c2cnc3ccc(OC)cc3c2N2CCC3(CC2)OCCO3)cc1	72.0*	13.3	-1.3	-7.0	0.3	25.5*	50.1*	8.2	6.3
COc1ccc(-n2nc(C(=O)NCC(=O)N3CCOCC3)c3ccccc3c2=O)cc1Cl	14.1	8.2	2.5	-7.3	-0.1	.	.	.	.
Cc1ccc(C(C(=O)NC2CCCC2)N(Cc2ccc3c(c2)OCO3)C(=O)Cc2cccs2)cc1 (stereo unspecified)	66.2*	9.8	0.6	-21.6	-1.6	26.2*	55.9*	8.8	12.1
O=C(Nc1cccc(-n2cnnn2)c1)c1cccc(Cl)c1	10.9	16.7	3.1	-7.7	7.6	.	.	.	.
COC(=O)c1ccc(COc2cccn3c(N(C)C(=O)CCC4CCCC4)c(C)nc23)cc1	68.5*	3.8	.	.	.	33.7*	54.8*	7.1	12.0
Cn1cc(C(=O)NCCN2CCN(c3cccc(Cl)c3)CC2)c2c3ccccc3n(C)c2c1=O	56.3*	24.6	0.9	-8.9	1.0	28.9*	43.1	6.2	6.3
COc1cc(NC(=O)c2ccc(S(=O)(=O)N(C)c3ccccc3OC)cc2)cc(OC)c1	43.4	2.5	2.2	-8.2	2.4	.	.	.	.
COc1ccc(/C=N/NC(=O)c2ccccc2OCc2ccccc2)c(OC)c1	49.4*	3.1	-0.3	2.9	-2.5	6.6	31.3	1.6	1.5
COc1ccc(-c2c(C)nc3c(-c4ccsc4)cnn3c2N)cc1	9.5	3.8	1.7	-8.8	2.3	.	.	.	.
CCOc1ccc(/C=N/NC(=O)C2CCCC2)c(OCC)c1	-6.5	-1.9	-0.6	-2.0	-0.5	.	.	.	.
COc1cc(-c2cc(C(=O)Nc3ccc(N4CCOCC4)cc3)c3ccccc3n2)cc(OC)c1OC	72.2*	12.5	0.3	-4.3	0.1	31.6*	50.7*	6.8	6.0
SMILES	TAAR1 antagonist	TAAR1 ag	V1aR counter	OXTR potentiate	OXTR ag	nonsel antag count	TAAR1 ant conf	Ga16 nonsel ag	TAAR1 ag count
COc1ccc(-c2c(C)nc3c(-c4ccccn4)cnn3c2N)cc1	66.6*	10.7	.	.	.	24.1*	62.2*	9.6	12.3
Cc1cc(C(=O)CSc2ccc(F)cc2)cc(C)c1OC(=S)N(C)C	78.1*	4.2	-0.1	-26.5	-1.3	34.5*	60.4*	10.6	8.0
COc1ccc2[nH]c3c(N4CCc5ccccc5C4)ncnc3c2c1	36.1	10.5	9.3	-16.5	7.3	.	.	.	.
O=C(Cn1nnc(-c2ccc3c(c2)OCO3)n1)NCc1ccccc1	-12.2	2.6	0.8	-4.7	-0.1	.	.	.	.
COc1ccc(-c2cc(C(=O)NNC(=O)c3csc(N4CCOCC4)n3)c3ccccc3n2)cc1	60.8*	9.3	0.8	-4.6	-0.2	30.1*	44.6	6.5	5.2
CCC(C(=O)OCC(=O)Nc1ccc(SC(F)F)cc1)c1ccccc1 (stereo unspecified)	62.5*	1.6	.	.	.	39.4*	52.6*	2.8	7.2
O=C(Nc1cccc([N+](=O)[O-])c1)c1ccccc1	4.1	0.2	-0.4	-9.8	-1.5	.	.	.	.
COc1ccc(CNC(=O)C(c2ccc(C)cc2)N(Cc2cccs2)C(=O)c2ccc3c(c2)OCCO3)cc1 (stereo unspecified)	66.2*	22.9	3.2	-10.8	1.5	30.8*	52.4*	14.7*	16.7
COc1ccc(CN2CCNC(=O)C2CC(=O)NCc2cnn(C)c2)cc1OC (stereo unspecified)	5.5	1.0	1.0	-0.3	-0.2	.	.	.	.
O=C1NC(Cc2ccc(O)cc2)c2nc3cc(F)c(F)cc3c(=O)n2-c2cc3ccccc3cc21 (stereo unspecified)	37.6	1.8	.	.	.	.	.	.	.
C[C@@H]1ON(C)[C@H]2C[C@H]3c4[nH]c5c(-c6ccc7c(c6)OCO7)cccc5c4CCN3C(=O)[C@@H]12	61.9*	8.7	.	.	.	27.3*	44.7	7.0	4.6
COc1ccccc1OCC(=O)Nc1nc(-c2ccc(S(=O)(=O)N3CCOCC3)cc2)cs1	35.8	17.7	0.6	-21.8	1.2	.	.	.	.
